# From PubChem
# KCC2 mod: KCC2 (human) Cl- transport modulation; KCC2 cells, thallium flux FluoZin-2 fluorescence; Q9H2X9; B-score of Tl+ flux slope (higher = more flux/activation; lower = inhibition) at 10 µM; 190,000 tested, 2.2% active;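 active means thallium flux slope and its plate-corrected score both differing from the plate sample mean at a set confidence after two filtering rounds, in either direction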;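 further: slope of fluorescence scaled to starting intensity during 10 to 20 s after thallium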
# Target sequence (Q9H2X9 whole entry, looked up): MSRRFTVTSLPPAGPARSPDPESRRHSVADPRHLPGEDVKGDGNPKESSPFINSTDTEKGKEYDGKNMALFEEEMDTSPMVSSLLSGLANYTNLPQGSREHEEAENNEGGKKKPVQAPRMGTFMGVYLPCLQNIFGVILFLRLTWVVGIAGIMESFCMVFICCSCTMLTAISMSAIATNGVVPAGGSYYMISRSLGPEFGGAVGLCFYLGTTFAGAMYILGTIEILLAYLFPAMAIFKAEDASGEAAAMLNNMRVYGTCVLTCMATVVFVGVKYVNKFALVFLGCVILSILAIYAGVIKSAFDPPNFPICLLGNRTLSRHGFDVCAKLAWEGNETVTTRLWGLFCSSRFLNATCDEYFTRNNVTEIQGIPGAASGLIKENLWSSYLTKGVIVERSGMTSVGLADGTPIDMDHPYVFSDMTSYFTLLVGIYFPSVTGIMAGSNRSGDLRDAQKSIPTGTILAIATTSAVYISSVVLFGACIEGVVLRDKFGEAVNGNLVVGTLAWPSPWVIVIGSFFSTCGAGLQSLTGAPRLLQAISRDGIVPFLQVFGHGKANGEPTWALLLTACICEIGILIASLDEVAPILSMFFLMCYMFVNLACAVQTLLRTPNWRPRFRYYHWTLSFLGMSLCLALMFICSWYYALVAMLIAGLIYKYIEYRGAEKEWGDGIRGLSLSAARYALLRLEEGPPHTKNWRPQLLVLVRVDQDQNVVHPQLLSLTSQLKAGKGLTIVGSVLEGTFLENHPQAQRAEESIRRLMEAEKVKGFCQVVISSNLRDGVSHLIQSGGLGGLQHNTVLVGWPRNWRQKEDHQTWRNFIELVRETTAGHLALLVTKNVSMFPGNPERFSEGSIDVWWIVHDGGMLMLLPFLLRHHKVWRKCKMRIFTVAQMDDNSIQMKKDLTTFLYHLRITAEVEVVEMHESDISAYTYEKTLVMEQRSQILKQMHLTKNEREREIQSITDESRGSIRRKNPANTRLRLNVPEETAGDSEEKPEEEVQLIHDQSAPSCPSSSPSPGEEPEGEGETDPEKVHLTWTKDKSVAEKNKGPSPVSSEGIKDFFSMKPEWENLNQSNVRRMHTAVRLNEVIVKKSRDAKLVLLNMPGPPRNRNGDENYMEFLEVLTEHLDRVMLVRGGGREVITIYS
# KCNQ1 block: human KCNQ1 channel inhibition | B-score at 10 µM | CHO-K1 KCNQ1, FluxOR thallium flux fluorescence; active compounds read high | 310,000 tested, 1.3% active | P51787;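 active means compounds whose thallium flux B-score, printed positive for inhibition, exceeds three library SD while starting fluorescence stays within three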;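 further: channel opened by potassium depolarization with thallium stimulus after 20 min compound exposure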
# KCNK9 block: human KCNK9 channel inhibition; Q9NPC2; HEK293 KCNK9, FluxOR thallium flux fluorescence; active compounds read low; B-score at 10 µM; 310,000 tested, 1.2% active; AID 488922;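 active means ratio B-score over 3 SD below the library mean, with starting fluorescence within 5 SD of its mean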;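 further: negative B-score means less thallium flux so channel inhibition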
# hERG rescue: hERG (human) protection from proarrhythmic block; AID 1511; 310,000 tested, 0.51% active; CHO-hERG, FluxOR thallium flux, dofetilide IC70 present; Q12809; activation (rescue from dofetilide block), less the hit threshold, % at 10 µM;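 active means activation above the mean of controls blocked by dofetilide plus 5 SD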;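 further: thallium influx through hERG after potassium depolarization seen as dye fluorescence rise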
# KCNK3 inh: human KCNK3 channel inhibition, primary screen; 340,000 tested, 0.84% active; B-score at 10 µM; CHO-KCNK3 thallium flux, FluxOR fluorescence; active compounds read low; AID 602410;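 active means B-score under library mean minus 4 SD, starting fluorescence ratio at most library mean plus 5 SD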;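 further: more negative B-score means stronger inhibition of thallium flux through KCNK3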
# KCNQ1 pot: potentiates or activates the human KCNQ1 potassium channel; P51787; CHO-K1 KCNQ1, thallium flux FluxOR fluorescence; active compounds read high; B-score at 10 µM; 310,000 tested, 0.35% active; AID 2648;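 active means fluorescence ratio B-score, a plate-corrected score, at least three library SD, with initial intensity B-score within 5 SD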
#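 System: CHO-K1 cells stably expressing KCNQ1 / Medium: assay buffer for compound exposure, DMSO matched across wells / Reagent: thallium- and potassium-containing depolarizing buffer / Compound: one concentration, matched DMSO / Incubation: 20 min compound pretreatment at room temperature / Measured by: kinetic FluxOR fluorescence, 10 s baseline plus 110 s post-stimulus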
# KCNK3 confirm: confirmation of human KCNK3 two-pore domain potassium channel inhibitors | 2,400 tested, 99% active | shares compounds with KCNK3 inh | CHO-KCNK3 thallium flux, FluxOR fluorescence; 0% buffer, 100% carvedilol maximal block | ratio percent of control, % at 10 µM;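 active means ratio percent of control, averaged over triplicates, above buffer control mean plus 5 SD, cut at about 64% in these data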;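 further: ratio is the fluorescence rise from min to max over baseline after thallium stimulus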
# KCNK3 noninduced: activity in cells without induced KCNK3 expression | thallium flux ratio (lower = more inhibition) at 10 µM | AID 651747 | 2,400 tested, 40% active | non-induced KCNK3 parental cells, FluxOR thallium flux; active compounds read low | shares compounds with KCNK3 inh;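 active means thallium flux ratio, averaged over three wells, more than 5 SD below the buffer control mean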;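 further: host cells are CHO cells without KCNK3 induction; ratio is peak minus trough fluorescence over baseline then normalized to buffer controls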
# The depositor's hits bear a star; i = inactive; · = no result shown. A selection: hits, their analogues and other compounds. The true share with any hit is near 4.1%.
SMILES,KCC2 mod,KCNQ1 block,KCNK9 block,hERG rescue,KCNK3 inh,KCNQ1 pot,KCNK3 confirm,KCNK3 noninduced
CC(Oc1ccc(Cl)cc1Cl)C(=O)Nc1ccncc1 (stereo not drawn),6.4,i,i,-11,i,i,·,·
Cc1nc(N2CCN(c3ccccn3)CC2)c2c(C)c(C(=O)Nc3ccc(F)cc3Cl)sc2n1,·,i,i,-22,i,i,·,·
O=C1c2cccc3cccc(c23)C(=O)N1CC1CCN(CC(O)COc2ccc3ccccc3c2)CC1 (stereo not drawn),·,i,i,-17,-9.9*,i,101*,0.15*
CCC(C)(C)c1ccc(OC(=O)c2cccnc2Cl)cc1,·,i,i,-3,i,i,·,·
Cc1ccc(CSc2ncnc3c2cnn3-c2ccccc2)cc1,1.1,i,i,-7,i,i,·,·
Cn1c(SCc2ccccc2)nc2ccsc2c1=O,-1.5,i,i,-11,-9.8*,i,104*,i
CCCn1c(N)c(C(=O)CN(C)CC(=O)Nc2cc(C)ccc2C)c(=O)[nH]c1=O,·,·,·,·,i,·,·,·
Cc1nc2ccc(NC(=O)c3ccc(C)c(S(=O)(=O)N4CCOCC4)c3)cc2s1,·,·,·,·,i,·,·,·
COc1ccc(CN2C(=O)c3cccc4cccc2c34)cc1F,·,i,i,-9,-9.3*,i,90*,i
C=C(C)Cn1c(SCC#N)nc2ccccc2c1=O,0.6,i,i,-8,i,i,·,·
CCn1cc(CCC(=O)NCCc2ccccc2)c2ccccc21,·,i,i,-1,i,i,·,·
CCCS(=O)(=O)c1c(S(=O)(=O)CCC)c2c(C(N)=O)cccn2c1C(=O)c1ccc(F)cc1,0.5,i,i,-20,-9*,i,109*,i
COc1cccc(Oc2ccc(C(F)(F)F)cc2NC(=O)CCc2nc3ccccc3c(=O)[nH]2)c1,·,i,-7*,-15,i,i,97*,i
CCOC(=O)c1c(NC(=O)CSc2nnc(-c3ccccc3)o2)sc(C(C)=O)c1C,-1.5,i,i,-8,i,i,·,·
Cn1c(SCCOc2ccccc2F)nc2ccccc2c1=O,-0.45,i,i,-12,-13*,i,110*,i
CCN(C(=O)COC(=O)CCc1ccccc1)c1ccccc1,·,i,i,-4,-9.5*,i,81*,i
CN(CC(=O)Nc1cccc(F)c1)CC(=O)Nc1ccccc1Oc1ccccc1,·,i,i,-13,-9*,i,105*,i
Cc1cccnc1NC(=O)CCCNC(=O)c1ccc(Cl)cc1,·,i,i,-14,i,i,·,·
CC(C)OC(=O)c1ccc(NC(=O)c2ccco2)cc1,·,i,i,-10,-9.8*,i,91*,i
Cn1c(-c2c(N)n(CCCc3ccccc3)c3nc4ccccc4nc23)nc2ccccc21,-0.057,i,i,-19,-9.2*,i,126*,0.15*
CCC(C)c1ccc(S(=O)(=O)N2CCN(CC(O)COCC3CCCO3)CC2)cc1 (stereo not drawn),·,·,·,·,i,·,·,·
Cc1nn(CCCC(=O)Nc2cc(Oc3ccc(F)cc3)cc([N+](=O)[O-])c2)c(C)c1[N+](=O)[O-],0.2,i,i,-9,-8.9*,i,125*,i
O=C(Cc1cccs1)Nc1cccc(-c2nc3ccccc3o2)c1,·,i,i,-5,-8.8*,i,133*,0.14*
O=C(CCC(=O)NNC(=O)c1ccc(Cl)cc1Cl)NCc1ccccc1,·,·,·,·,i,·,·,·
N=c1n(Cc2ccc(Cl)cc2)c2ccccc2n1CC(O)COc1ccccc1 (stereo not drawn),-0.1,i,i,-24,-12*,i,123*,i
SMILES,KCC2 mod,KCNQ1 block,KCNK9 block,hERG rescue,KCNK3 inh,KCNQ1 pot,KCNK3 confirm,KCNK3 noninduced
COc1ccc(OCCSc2nc(C)nc3ccccc23)cc1,-0.59,i,i,-28,-12*,i,123*,i
Cc1ccc(C)c(CSC2=NCCN2S(=O)(=O)c2ccccc2)c1,·,i,-7.9*,-11,-11*,i,129*,0.15*
Cc1ccc(C(=O)Nc2cccc(-c3nc4ncccc4o3)c2)cc1,-0.8,i,i,-18,-10*,i,90*,i
Cc1cc(C)nc(NC(=NCCc2c[nH]c3ccccc23)NC(=O)Nc2ccc(Cl)c(Cl)c2)n1,1.6,i,i,-9,i,i,·,·
O=C(Nc1ccc(Cl)cc1)N1CCC(c2nc(-c3ccccc3Cl)no2)CC1,-0.74,i,i,-3,-8.7*,i,108*,0.14*
COc1cc2cc(C(=O)Nc3ccc4c(c3)OCCO4)[nH]c2cc1OC,·,i,i,-10,i,i,·,·
COCCCN(C(=O)CCOc1ccc(C)cc1)c1c(N)n(Cc2ccccc2)c(=O)[nH]c1=O,·,i,i,-12,i,i,·,·
Cc1ccccc1-c1nnn(Cc2ccc(F)cc2Cl)n1,·,i,i,-11,-9*,i,101*,i
CCN1CCN(c2c(/C=C3\SC(=S)N(Cc4ccco4)C3=O)c(C)c(C#N)c(=O)n2C)CC1,-0.37,7*,i,-37,-16*,i,141*,0.089*
CC1(c2ccc(OC(F)F)cc2)NC(=O)N(CC(=O)Nc2cccnc2Cl)C1=O (stereo not drawn),·,i,i,-9,i,i,·,·
CC(Oc1ccccc1)C(=O)Nc1cccc(-c2nc3ccccc3[nH]2)c1 (stereo not drawn),-1.7,i,-7.4*,-23,-11*,i,100*,0.14*
CC(=O)c1cccc(NC(=O)c2cccc(NC(=O)c3ccco3)c2)c1,·,i,i,-8,i,i,·,·
CCCCCCCCCCCNC(=O)c1ccoc1C,0.029,i,i,-12,-8.9*,i,96*,i
CC1CCC(C(C)C)C(OC(=O)CSc2nnc(N)s2)C1 (stereo not drawn),-1.1,i,i,-8,-9.7*,i,110*,i
Cc1csc(N2C(=O)C3C4CCC(O4)C3C2=O)n1 (stereo not drawn),·,·,·,·,i,·,·,·
CCN(CC(=O)Nc1c(F)cccc1F)C(=O)CSC(=S)N1CCCC1,·,·,·,·,i,·,·,·
NC(=S)N/N=C/c1ccc(-c2cc(Cl)ccc2Cl)o1,1.1,i,i,2,i,i,·,·
Cc1ccc(C(=O)N/N=C/c2cccc(OC(=O)/C=C/c3ccco3)c2)cn1,-0.23,i,i,-11,i,i,·,·
O=C(NNC(=S)NC(=O)c1ccco1)c1ccc(NC(=O)c2ccccc2)cc1,-0.57,i,i,-4,i,i,·,·
